Data from ChEMBL document CHEMBL4814044, “Design and synthesis, biological evaluation of bis-(1,2,3- and 1,2,4)-triazole derivatives as potential antimicrobial and antifungal agents” (2021).
Calls of active or inactive are those of the source. No cut-off for these calls is given here.

Columns and labels:
Format in all cases: functional
[1] = Antioxidant activity assessed as DPPH radical scavenging activity
Aspergillus niger [2] = assay: Antifungal activity against Aspergillus niger MTCC 404 assessed as zone of inhibition at 17.2 uM incubated for 2 days by cross streak plate method; conditions: MTCC 404, 48 h, time 2 day, read-out: IZ
Outline: (§1)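 Fungal strain (A. niger MTCC 404 or S. cerevisiae MTCC 1344) was incubated with the compound for 2 days at 37 °C. Growth inhibition was then assessed by the cross streak plate method.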

Escherichia coli = assay: Antibacterial activity against Escherichia coli MTCC 443 assessed as bacterial growth inhibition by microdilution method
Outline: (§2)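 Broth microdilution against Gram-positive and Gram-negative strains. The endpoint is the minimal inhibitory concentration, in µg/ml.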

Pseudomonas aeruginosa = assay: Antibacterial activity against Pseudomonas aeruginosa MTCC 424 assessed as bacterial growth inhibition by microdilution method; outline: as §2
Aspergillus niger [3] = assay: Antifungal activity against Aspergillus niger MTCC 404 assessed as zone of inhibition at 25.9 uM incubated for 2 days by cross streak plate method; conditions: MTCC 404, 48 h, time 2 day, read-out: IZ; outline: as §1
Saccharomyces cerevisiae [4] = assay: Antifungal activity against Saccharomyces cerevisiae MTCC 1344 assessed as zone of inhibition at 34.5 uM incubated for 2 days by cross streak plate method; conditions: MTCC 1344, 48 h, time 2 day, read-out: IZ
Outline: (§3)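 S. cerevisiae MTCC 1344 cultures were incubated for 2 days at 37 °C and then tested by the cross streak plate method.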

Saccharomyces cerevisiae [5] = assay: Antifungal activity against Saccharomyces cerevisiae MTCC 1344 assessed as zone of inhibition at 17.2 uM incubated for 2 days by cross streak plate method; conditions: MTCC 1344, 48 h, time 2 day, read-out: IZ; outline: as §1
Staphylococcus aureus = assay: Antibacterial activity against Staphylococcus aureus MTCC 96 assessed as bacterial growth inhibition by microdilution method; outline: as §2
Aspergillus niger [6] = assay: Antifungal activity against Aspergillus niger MTCC 404 assessed as zone of inhibition at 34.5 uM incubated for 2 days by cross streak plate method; conditions: MTCC 404, 48 h, time 2 day, read-out: IZ; outline: as §1
Saccharomyces cerevisiae [7] = assay: Antifungal activity against Saccharomyces cerevisiae MTCC 1344 assessed as zone of inhibition at 25.9 uM incubated for 2 days by cross streak plate method; conditions: MTCC 1344, 48 h, time 2 day, read-out: IZ; outline: as §1
Bacillus subtilis = assay: Antibacterial activity against Bacillus subtilis MTCC 441 assessed as bacterial growth inhibition by microdilution method; outline: as §2
Aspergillus niger [8] = assay: Antifungal activity against Aspergillus niger MTCC 404 assessed as zone of inhibition at 36.6 uM incubated for 2 days by cross streak plate method; conditions: MTCC 404, 48 h, time 2 day, read-out: IZ; outline: as §1
Saccharomyces cerevisiae [9] = assay: Antifungal activity against Saccharomyces cerevisiae MTCC 1344 assessed as zone of inhibition at 36.6 uM incubated for 2 days by cross streak plate method; conditions: MTCC 1344, 48 h, time 2 day, read-out: IZ; outline: as §3
Aspergillus niger [10] = assay: Antifungal activity against Aspergillus niger MTCC 404 assessed as zone of inhibition at 27.5 uM incubated for 2 days by cross streak plate method; conditions: MTCC 404, 48 h, time 2 day, read-out: IZ; outline: as §1
Saccharomyces cerevisiae [11] = assay: Antifungal activity against Saccharomyces cerevisiae MTCC 1344 assessed as zone of inhibition at 18.3 uM incubated for 2 days by cross streak plate method; conditions: MTCC 1344, 48 h, time 2 day, read-out: IZ; outline: as §1
Aspergillus niger [12] = assay: Antifungal activity against Aspergillus niger MTCC 404 assessed as zone of inhibition at 18.3 uM incubated for 2 days by cross streak plate method; conditions: MTCC 404, 48 h, time 2 day, read-out: IZ; outline: as §1
Saccharomyces cerevisiae [13] = assay: Antifungal activity against Saccharomyces cerevisiae MTCC 1344 assessed as zone of inhibition at 27.5 uM incubated for 2 days by cross streak plate method; conditions: MTCC 1344, 48 h, time 2 day, read-out: IZ; outline: as §1
Aspergillus niger [14] = assay: Antifungal activity against Aspergillus niger MTCC 404 assessed as zone of inhibition at 16.8 uM incubated for 2 days by cross streak plate method; conditions: MTCC 404, 48 h, time 2 day, read-out: IZ; outline: as §1
Saccharomyces cerevisiae [15] = assay: Antifungal activity against Saccharomyces cerevisiae MTCC 1344 assessed as zone of inhibition at 16.8 uM incubated for 2 days by cross streak plate method; conditions: MTCC 1344, 48 h, time 2 day, read-out: IZ; outline: as §1
Saccharomyces cerevisiae [16] = assay: Antifungal activity against Saccharomyces cerevisiae MTCC 1344 assessed as zone of inhibition at 25.2 uM incubated for 2 days by cross streak plate method; conditions: MTCC 1344, 48 h, time 2 day, read-out: IZ; outline: as §1
Aspergillus niger [17] = assay: Antifungal activity against Aspergillus niger MTCC 404 assessed as zone of inhibition at 33.7 uM incubated for 2 days by cross streak plate method; conditions: MTCC 404, 48 h, time 2 day, read-out: IZ; outline: as §1
Saccharomyces cerevisiae [18] = assay: Antifungal activity against Saccharomyces cerevisiae MTCC 1344 assessed as zone of inhibition at 33.7 uM incubated for 2 days by cross streak plate method; conditions: MTCC 1344, 48 h, time 2 day, read-out: IZ; outline: as §3
Aspergillus niger [19] = assay: Antifungal activity against Aspergillus niger MTCC 404 assessed as zone of inhibition at 25.2 uM incubated for 2 days by cross streak plate method; conditions: MTCC 404, 48 h, time 2 day, read-out: IZ; outline: as §1

Compound | MIC (Escherichia coli) [µg/mL] | MIC (Pseudomonas aeruginosa) [µg/mL] | MIC (Staphylococcus aureus) [µg/mL] | MIC (Bacillus subtilis) [µg/mL] | Activity [1] | zone of inhibition at 17.2 µM (Aspergillus niger [2]) [mm] | zone of inhibition at 25.9 µM (Aspergillus niger [3]) [mm] | zone of inhibition at 34.5 µM (Saccharomyces cerevisiae [4]) [mm] | zone of inhibition at 17.2 µM (Saccharomyces cerevisiae [5]) [mm] | zone of inhibition at 34.5 µM (Aspergillus niger [6]) [mm] | zone of inhibition at 25.9 µM (Saccharomyces cerevisiae [7]) [mm] | zone of inhibition at 36.6 µM (Aspergillus niger [8]) [mm] | zone of inhibition at 36.6 µM (Saccharomyces cerevisiae [9]) [mm] | zone of inhibition at 27.5 µM (Aspergillus niger [10]) [mm] | zone of inhibition at 18.3 µM (Saccharomyces cerevisiae [11]) [mm] | zone of inhibition at 18.3 µM (Aspergillus niger [12]) [mm] | zone of inhibition at 27.5 µM (Saccharomyces cerevisiae [13]) [mm] | further results
O=C(CSc1nnc(-c2ccccc2OCc2cn(-c3ccccc3)nn2)n1-c1ccccc1)c1ccccc1 | 9.8 | 9.1 | 9.8 | 4.9 | inactive | – | – | – | – | – | – | 3 | 3 | 3 | 1.5 | 2.1 | 2 | –
CC1(C)S[C@@H]2[C@H](NC(=O)[C@H](N)c3ccccc3)C(=O)N2[C@H]1C(=O)O [AMPICILLIN] | 3.9 | 10 | 10 | 10 | – | – | – | – | – | – | – | – | – | – | – | – | – | –
O=C(CSc1nnc(-c2ccccc2OCc2cn(-c3ccccc3)nn2)n1-c1ccccc1)c1ccc(Cl)cc1 | > 45.4 | 7.9 | 8.4 | 4 | inactive | 2.1 | 3 | 3 | 2 | 3 | 3 | – | – | – | – | – | – | –

The remaining compounds from weak to strong by MIC (Escherichia coli), led by results:

MIC (Escherichia coli) [µg/mL] | MIC (Pseudomonas aeruginosa) [µg/mL] | MIC (Staphylococcus aureus) [µg/mL] | MIC (Bacillus subtilis) [µg/mL] | Compound | Activity [1] | zone of inhibition at 17.2 µM (Aspergillus niger [2]) [mm] | zone of inhibition at 25.9 µM (Aspergillus niger [3]) [mm] | zone of inhibition at 34.5 µM (Saccharomyces cerevisiae [4]) [mm] | zone of inhibition at 17.2 µM (Saccharomyces cerevisiae [5]) [mm] | zone of inhibition at 34.5 µM (Aspergillus niger [6]) [mm] | zone of inhibition at 25.9 µM (Saccharomyces cerevisiae [7]) [mm] | zone of inhibition at 36.6 µM (Aspergillus niger [8]) [mm] | zone of inhibition at 36.6 µM (Saccharomyces cerevisiae [9]) [mm] | zone of inhibition at 27.5 µM (Aspergillus niger [10]) [mm] | zone of inhibition at 18.3 µM (Saccharomyces cerevisiae [11]) [mm] | zone of inhibition at 18.3 µM (Aspergillus niger [12]) [mm] | zone of inhibition at 27.5 µM (Saccharomyces cerevisiae [13]) [mm] | further results
10 | 8.7 | 8.9 | 4 | O=C(Sc1nnc(-c2ccccc2OCc2cn(-c3ccccc3)nn2)n1Cc1ccccc1)c1ccccc1 | inactive | – | – | – | – | – | – | 7 | 6.7 | 6.8 | 6 | 5.5 | 6.8 | –
9.1 | 8.8 | 9.5 | 5 | O=C(CSc1nnc(-c2ccccc2OCc2cn(-c3ccccc3)nn2)n1Cc1ccccc1)c1ccc(Cl)cc1 | inactive | – | – | – | – | – | – | – | – | – | – | – | – | zone of inhibition at 16.8 µM (Aspergillus niger [14]): 1.5 mm; zone of inhibition at 16.8 µM (Saccharomyces cerevisiae [15]): 2 mm; zone of inhibition at 25.2 µM (Saccharomyces cerevisiae [16]): 3 mm; zone of inhibition at 33.7 µM (Aspergillus niger [17]): 3 mm; zone of inhibition at 33.7 µM (Saccharomyces cerevisiae [18]): 3 mm; zone of inhibition at 25.2 µM (Aspergillus niger [19]): 3 mm
6.1 | 7.3 | 4.1 | 6.5 | O=C(Sc1nnc(-c2ccccc2OCc2cn(-c3ccc(Cl)cc3)nn2)n1Cc1ccccc1)c1ccccc1 | inactive | 5.3 | 6 | 7.4 | 5 | 7.6 | 7 | – | – | – | – | – | – | –
